In ChEMBL document CHEMBL3853347, “PUMA-dependent apoptosis in NSCLC cancer cells by a dimeric β-carboline” (Bioorg Med Chem Lett, 2016):
Active and inactive are the calls of the source. The calls are words filed in the database; no cut-off is given here.

Tests used:
[1] = Cytotoxicity against human NCI-H441 cells assessed as decrease in cell viability after 48 hrs by Alamar blue assay; type: functional, cell-based; details: NCI-H441, 48 h
[2] = tested on: NCI-H1299; assay: Induction of autophagy in human NCI-H1299 cells transfected with GFP-LC3 assessed as increase in LC3-2 level at 20 uM after 24 hr by DAPI staining based immunofluorescence assay; type: functional, cell-based
In short: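 H1299 cells transiently transfected with GFP-LC3, then treated 24 hrs with compound (3–20 μM) or DMSO. GFP-LC3 puncta were imaged by confocal microscopy and counted per cell; n=30 cells, s.d.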

[3] = Cytotoxicity against human NCI-H1299 cells assessed as decrease in cell viability after 48 hrs by Alamar blue assay; type: functional, cell-based; details: NCI-H1299, 48 h
[4] = Cytotoxicity against human A549 cells assessed as decrease in cell viability after 48 hrs by Alamar blue assay; type: functional, cell-based; details: A549, 48 h
[5] = Cytotoxicity against human NCI-H1993 cells assessed as decrease in cell viability after 48 hrs by Alamar blue assay; type: functional, cell-based; details: NCI-H1993, 48 h
[6] = Drug localization in lysosomes of human NCI-H1299 cells at 20 uM after 1 hr by mitotracker green FM/lysotracker red DND-99 staining based confocal microscopy; type: ADME, cell-based, Lysosome; details: nci-h1299, 1 h
In short: (§1)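 Live H1299 cells exposed to compound for 1 hr, then co-stained with MitoTracker Green FM (mitochondria) and LysoTracker Red DND-99 (lysosomes). Localization was read by live confocal microscopy using the β-carboline's intrinsic fluorescence (Ex/Em 358/461 nm), compared against the organelle stains.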

[7] = Cytotoxicity against human NCI-H2009 cells assessed as decrease in cell viability after 48 hrs by Alamar blue assay; type: functional, cell-based; details: NCI-H2009, 48 h
[8] = tested on: NCI-H1299; assay: Induction of apoptosis in human NCI-H1299 cells assessed as apoptotic cells at 15 uM after 48 hrs by annexin V-phycoerythrin/7-AAD staining based flow cytometry (reference value: 4%); type: functional
[9] = Cytotoxicity against human NCI-H1373 cells assessed as decrease in cell viability after 48 hrs by Alamar blue assay; type: functional, cell-based; details: NCI-H1373, 48 h
[10] = Cytotoxicity against human IMR90 cells assessed as decrease in cell viability after 48 hrs by Alamar blue assay; type: toxicity, cell-based, IMR-90
[11] = tested on: NCI-H1299; assay: Induction of autophagy in human NCI-H1299 cells transfected with GFP-LC3 assessed as increase in LC3-2 level at 3 to 10 uM after 24 hr by DAPI staining based immunofluorescence assay; type: functional, cell-based
[12] = tested on: NCI-H1299; assay: Induction of autophagy in human NCI-H1299 cells assessed as increase in LC3-2 level after 24 hr by Western blot analysis; type: functional, cell-based
In short: (§2)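 H1299 cells incubated 24 hrs with compound (3, 5, 10 or 20 μM) or DMSO. LC3 (LC3II band) and p62/SQSTM1 were detected by western blot.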

[13] = tested on: NCI-H1299; assay: Induction of apoptosis in human NCI-H1299 cells assessed as increase in cleaved caspase 3 level after 24 hrs by immunofluorescence based confocal microscopy; type: functional, cell-based
In short: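 H1299 cells treated 24 hrs with compound (5 or 20 μM) or DMSO, then immunostained for active caspase 3 and imaged by confocal microscopy. Apoptotic fraction was calculated as cells expressing active caspase over total cells; n=3, s.d.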

[14] = tested on: NCI-H1299; assay: Induction of apoptosis in human NCI-H1299 cells assessed as increase in cleaved caspase 3 level after 24 hrs by Western blot analysis; type: functional, cell-based
In short: (§3)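 H1299 cells treated 24 hrs with compound (3, 5, 10 or 20 μM) or DMSO. Lysates were probed by western blot for apoptotic markers: cleaved caspase 3, cleaved lamin A and cleaved PARP.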

[15] = Upregulation of PUMA expression in human NCI-H1299 cells assessed as after 24 hrs by Western blot analysis; type: functional, cell-based
In short: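 PUMA protein measured by western blot in H1299 cells after 24 hrs with compound (3, 5, 10 or 20 μM) or DMSO.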

[16] = tested on: NCI-H1299; assay: Induction of apoptosis in human NCI-H1299 cells assessed as increase in cleaved lamin A level at 3 to 10 uM after 24 hrs by Western blot analysis; type: functional, cell-based; in short: as §3
[17] = tested on: NCI-H1299; assay: Induction of apoptosis in human NCI-H1299 cells assessed as apoptotic cells at 3 uM after 48 hrs by annexin V-phycoerythrin/7-AAD staining based flow cytometry (reference value: 4%); type: functional
[18] = tested on: NCI-H1299; assay: Induction of autophagy in human NCI-H1299 cells assessed as increase in p62/SQSTM1 level at 3 to 10 uM after 24 hr by Western blot analysis; type: functional, cell-based; in short: as §2
[19] = Drug localization in lysosomes of human NCI-H1299 cells at 10 uM after 1 hr by mitotracker green FM/lysotracker red DND-99 staining based confocal microscopy; type: ADME, cell-based, Lysosome; details: nci-h1299, 1 h; in short: as §1
[20] = tested on: NCI-H1299; assay: Induction of apoptosis in human NCI-H1299 cells assessed as increase in cleaved PARP level at 3 to 10 uM after 24 hrs by Western blot analysis; type: functional, cell-based; in short: as §3

Structure (SMILES) | IC50 [1] | Activity [2] | IC50 [3] | IC50 [4] | IC50 [5] | Drug uptake [6] | IC50 [7] | Activity [8] | IC50 [9] | IC50 at 48 h [10] | Activity [11] | Activity [12] | Activity [13] | Activity [14] | Activity [15] | Activity [16] | Activity [17] | Activity [18] | Drug uptake [19] | Activity [20]
CN(CCN)CCNCc1nccc2c1[nH]c1ccccc12 | 4300 nM | Active | 15100 nM | 20500 nM | 9.3 µM | Active | 8900 nM | 11% | 13.2 µM | 12.9 µM |  |  |  |  |  |  |  |  |  | 
CN(CCNCc1nccc2c1[nH]c1ccccc12)CCNCc1nccc2c1[nH]c1ccccc12 | 700 nM |  | 1600 nM | 2900 nM | 1.2 µM |  | 1400 nM |  | 3.3 µM | 5.6 µM | Active | Dose-dependent effect | Dose-dependent effect | Dose-dependent effect | Dose-dependent effect | Active | 97% | Active | Active | Active
O[C@]12C=C(c3nccc4c3[nH]c3ccccc34)[C@@H]3CCN(CCCC/C=C\CC1)C[C@@]31C[C@@H]3/C=C\CCCCN3[C@H]12 [MANZAMINE A] | 1100 nM |  | 1500 nM | 2300 nM | 3.9 µM |  | 1600 nM |  | 2.1 µM | 6.8 µM | Active |  |  |  |  |  |  |  |  | 
